Laboratory results as given in ChEMBL document CHEMBL1156750 (Bioorg Med Chem Lett, 2009).
The source made the active and inactive calls. The rule behind the calls is not given here.

How the values were obtained:
[1] = target: Adrenergic receptor alpha-1 (Rattus norvegicus) (UniProt P15823+P23944+P43140); test: Inhibition of rat alpha-1 adrenergic receptor at 10 uM
[2] = target: 5-hydroxytryptamine receptor 1A (Homo sapiens) (UniProt P08908); test: Inhibition of human 5-HT1A receptor at 10 uM
[3] = target: Beta-1 adrenergic receptor (Homo sapiens) (UniProt P08588); test: Inhibition of human beta-1 adrenergic receptor at 10 uM
Sequence of Beta-1 adrenergic receptor (Homo sapiens) (P08588 whole entry, looked up): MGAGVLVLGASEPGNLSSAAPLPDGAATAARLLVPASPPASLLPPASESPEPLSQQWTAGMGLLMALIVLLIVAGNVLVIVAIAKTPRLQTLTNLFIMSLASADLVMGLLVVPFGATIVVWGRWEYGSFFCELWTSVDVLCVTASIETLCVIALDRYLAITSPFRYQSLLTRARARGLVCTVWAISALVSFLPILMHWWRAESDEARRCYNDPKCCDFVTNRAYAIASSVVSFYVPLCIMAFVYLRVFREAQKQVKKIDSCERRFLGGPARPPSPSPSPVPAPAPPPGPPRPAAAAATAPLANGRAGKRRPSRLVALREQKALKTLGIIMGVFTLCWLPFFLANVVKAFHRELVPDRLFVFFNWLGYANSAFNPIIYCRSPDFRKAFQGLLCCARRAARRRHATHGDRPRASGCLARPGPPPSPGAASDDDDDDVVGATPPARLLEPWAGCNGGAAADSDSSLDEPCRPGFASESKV

Plasma [4] = test: Anticoagulant activity in human plasma assessed as concentration required to double the prothrombin based clotting time after 30 seconds; type: functional
Procedure, shortened: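 Human plasma prothrombin-based clotting time; value is the inhibitor concentration that doubles the clotting time, averaged from two independent determinations.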

Rattus norvegicus [5] = test: Anticoagulant activity in Fecl2-induced po dosed Sprague-Dawley rat vena cava thrombosis model assessed as inhibition of thrombus weight; type: functional
Procedure, shortened: (§1)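 Rat vena cava thrombosis: vehicle (PEG-400) or compound at 5, 10, 15, 30 mg/kg (n = 5 per group) given by 1 mL/kg gavage at 0 min. Rats anesthetized at 30 min. 15% FeCl2 applied topically to the vena cava at 60 min for 2 min. Thrombus weight determined 1 h after FeCl2.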

Rattus norvegicus [6] = test: Anticoagulant activity against […] Sprague-Dawley rat carotid artery thrombosis assessed as decreasing thrombosis weight at 10 mg/kg, po; type: functional; parameters: scale not given: the % may be the effect or the level left
Procedure, shortened: (§2)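 Rat carotid artery thrombosis: vehicle (PEG-400) or compound given by 1 mL/kg gavage at 0 min (5, 10, 15, 30 mg/kg; n = 5, 6, 6, 4; vehicle n = 8), with aspirin 10 mg/kg iv 15 min before FeCl2. Rats anesthetized at 30 min. 50% FeCl2 applied topically at 60 min for 10 min. Thrombus weight taken 1 h later. ANOVA with Dunnett's test.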

[7] = target: Glucocorticoid receptor (Homo sapiens) (UniProt P04150); test: Inhibition of human GR at 10 uM
Sequence of Glucocorticoid receptor (Homo sapiens) (P04150 whole entry): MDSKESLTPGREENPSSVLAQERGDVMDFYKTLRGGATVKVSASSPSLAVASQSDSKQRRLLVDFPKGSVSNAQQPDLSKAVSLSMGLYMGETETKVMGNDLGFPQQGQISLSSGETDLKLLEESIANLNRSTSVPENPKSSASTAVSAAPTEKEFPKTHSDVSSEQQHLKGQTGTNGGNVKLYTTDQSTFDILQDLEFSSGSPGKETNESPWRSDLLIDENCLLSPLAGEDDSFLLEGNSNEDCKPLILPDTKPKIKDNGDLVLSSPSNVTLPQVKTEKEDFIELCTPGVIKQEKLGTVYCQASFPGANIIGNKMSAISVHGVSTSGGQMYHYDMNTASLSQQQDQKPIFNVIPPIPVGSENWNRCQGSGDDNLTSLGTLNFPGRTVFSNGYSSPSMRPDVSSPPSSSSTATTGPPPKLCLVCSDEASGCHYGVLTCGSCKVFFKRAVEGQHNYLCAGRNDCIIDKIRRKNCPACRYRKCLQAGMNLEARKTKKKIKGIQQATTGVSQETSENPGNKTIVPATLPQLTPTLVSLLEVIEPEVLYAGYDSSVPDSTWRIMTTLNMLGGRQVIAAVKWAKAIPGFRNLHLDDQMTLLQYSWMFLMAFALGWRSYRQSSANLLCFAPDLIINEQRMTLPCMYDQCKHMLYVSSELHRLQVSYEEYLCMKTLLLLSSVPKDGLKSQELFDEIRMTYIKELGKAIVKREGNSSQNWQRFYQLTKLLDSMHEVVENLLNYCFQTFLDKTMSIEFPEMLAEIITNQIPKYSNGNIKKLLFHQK

Rattus norvegicus [8] = test: Anticoagulant activity against Sprague-Dawley rat carotid artery thrombosis induced by FeCl2 in aspirin-treated rats assessed as decreasing thrombosis weight at 30 mg/kg, po; parameters: scale not given: the % may be the effect or the level left
Rattus norvegicus [9] = organism: Rattus norvegicus; test: Inhibition of rat GABA transporter at 10 uM
Rattus norvegicus [10] = organism: Rattus norvegicus; test: Inhibition of rat 5-HT receptor at 10 uM
[11] = target: Adenosine receptor A1 (Homo sapiens) (UniProt P30542); test: Inhibition of human A1 receptor at 10 uM
[12] = Inhibition of human Tryptase
[13] = target: D(1A) dopamine receptor (Homo sapiens) (UniProt P21728); test: Inhibition of human dopamine D1 receptor at 10 uM
Sequence of D(1A) dopamine receptor (Homo sapiens) (P21728 whole entry): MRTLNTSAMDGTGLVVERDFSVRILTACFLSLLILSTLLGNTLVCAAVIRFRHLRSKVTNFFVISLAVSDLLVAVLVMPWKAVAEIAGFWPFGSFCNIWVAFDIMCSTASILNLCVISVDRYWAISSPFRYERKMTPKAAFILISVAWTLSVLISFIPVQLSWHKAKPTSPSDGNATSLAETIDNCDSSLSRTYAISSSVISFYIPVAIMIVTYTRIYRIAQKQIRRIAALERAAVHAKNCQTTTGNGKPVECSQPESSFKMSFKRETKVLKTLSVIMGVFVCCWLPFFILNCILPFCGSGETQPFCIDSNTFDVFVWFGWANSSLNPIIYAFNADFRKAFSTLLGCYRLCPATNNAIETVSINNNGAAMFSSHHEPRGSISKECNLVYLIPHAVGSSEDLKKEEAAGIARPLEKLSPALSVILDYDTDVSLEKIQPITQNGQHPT

[14] = target: Histamine H1 receptor (Cavia porcellus) (UniProt P31389); test: Inhibition of guinea pig H1 receptor
Sequence of Histamine H1 receptor (Cavia porcellus) (P31389 whole entry): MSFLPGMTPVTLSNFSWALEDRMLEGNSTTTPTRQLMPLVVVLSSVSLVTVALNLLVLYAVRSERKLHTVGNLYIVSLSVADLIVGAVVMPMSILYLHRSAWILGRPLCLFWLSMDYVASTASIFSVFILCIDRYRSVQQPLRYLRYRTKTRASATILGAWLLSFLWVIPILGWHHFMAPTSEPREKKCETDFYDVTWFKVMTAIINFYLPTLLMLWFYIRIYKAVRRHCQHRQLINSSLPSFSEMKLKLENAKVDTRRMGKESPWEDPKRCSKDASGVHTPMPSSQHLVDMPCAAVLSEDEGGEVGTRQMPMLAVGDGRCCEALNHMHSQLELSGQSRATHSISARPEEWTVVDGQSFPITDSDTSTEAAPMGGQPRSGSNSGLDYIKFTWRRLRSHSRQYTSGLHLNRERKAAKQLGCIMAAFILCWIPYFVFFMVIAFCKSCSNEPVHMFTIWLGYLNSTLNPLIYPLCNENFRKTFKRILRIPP

[15] = target: Cholecystokinin receptor type A (Homo sapiens) (UniProt P32238); test: Inhibition of human CCKA receptor at 10 uM
Homo sapiens = organism: Homo sapiens; test: Inhibition of human sst receptor at 10 uM
Rattus norvegicus [16] = organism: Rattus norvegicus; test: Inhibition of rat AMPA receptor at 10 uM
Rattus norvegicus [17] = organism: Rattus norvegicus; test: Inhibition of rat Kainate receptor at 10 uM
Rattus norvegicus [18] = test: Anticoagulant activity in Fecl2-induced Sprague-Dawley rat vena cava thrombosis model assessed as inhibition of thrombus weight at 15 mg/kg, po; type: functional; procedure, shortened: as §1
[19] = Inhibition of sodium channel
[20] = target: Beta-2 adrenergic receptor (Homo sapiens) (UniProt P07550); test: Inhibition of human beta-2 adrenergic receptor at 10 uM
Sequence of Beta-2 adrenergic receptor (Homo sapiens) (P07550 whole entry, looked up): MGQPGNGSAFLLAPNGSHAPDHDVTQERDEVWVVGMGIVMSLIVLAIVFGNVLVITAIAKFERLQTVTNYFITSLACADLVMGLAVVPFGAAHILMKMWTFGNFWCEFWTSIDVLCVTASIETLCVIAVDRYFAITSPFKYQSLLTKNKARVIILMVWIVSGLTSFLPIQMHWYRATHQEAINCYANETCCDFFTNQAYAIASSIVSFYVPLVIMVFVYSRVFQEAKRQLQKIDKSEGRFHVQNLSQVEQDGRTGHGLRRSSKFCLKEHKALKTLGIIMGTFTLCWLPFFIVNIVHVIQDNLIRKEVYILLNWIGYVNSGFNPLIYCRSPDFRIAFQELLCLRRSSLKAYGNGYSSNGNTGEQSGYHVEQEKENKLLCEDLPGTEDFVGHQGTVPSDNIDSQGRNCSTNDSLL

Rattus norvegicus [21] = organism: Rattus norvegicus; test: Inhibition of rat chloride channel at 10 uM
[22] = target: Estrogen receptor (Homo sapiens) (UniProt P03372); test: Inhibition of human ERalpha at 10 uM
Sequence of Estrogen receptor (Homo sapiens) (P03372 whole entry): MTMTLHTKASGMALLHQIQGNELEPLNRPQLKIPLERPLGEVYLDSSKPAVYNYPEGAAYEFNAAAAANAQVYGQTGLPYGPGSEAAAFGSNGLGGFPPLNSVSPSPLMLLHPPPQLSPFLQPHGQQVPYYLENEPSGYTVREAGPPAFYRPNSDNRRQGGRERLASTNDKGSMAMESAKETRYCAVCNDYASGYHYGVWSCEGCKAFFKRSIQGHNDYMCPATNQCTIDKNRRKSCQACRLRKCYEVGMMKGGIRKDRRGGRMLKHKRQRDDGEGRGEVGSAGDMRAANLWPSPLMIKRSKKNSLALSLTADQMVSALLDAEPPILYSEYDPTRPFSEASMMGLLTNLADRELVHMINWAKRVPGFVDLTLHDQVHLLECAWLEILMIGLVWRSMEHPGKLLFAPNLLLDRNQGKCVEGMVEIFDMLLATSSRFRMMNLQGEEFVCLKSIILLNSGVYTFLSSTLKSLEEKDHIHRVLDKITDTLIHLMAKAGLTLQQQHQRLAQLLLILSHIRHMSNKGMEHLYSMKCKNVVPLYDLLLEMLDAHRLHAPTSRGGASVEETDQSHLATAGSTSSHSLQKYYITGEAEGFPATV

Rattus norvegicus [23] = organism: Rattus norvegicus; test: Inhibition of rat Opiate receptor at 10 uM
Rattus norvegicus [24] = test: Anticoagulant activity against Sprague-Dawley rat arterial thrombosis model induced by topical application of Fecl2; type: functional; settings: Rattus norvegicus, Sprague-Dawley, oral; procedure, shortened: as §2
Rattus norvegicus [25] = test: Anticoagulant activity against Sprague-Dawley rat carotid artery thrombosis induced by FeCl2 in aspirin-treated rats assessed as decreasing thrombosis weight at 15 mg/kg, po; parameters: scale not given: the % may be the effect or the level left
[26] = target: Histamine H2 receptor (Cavia porcellus) (UniProt P47747); test: Inhibition of guinea pig H2 receptor at 10 uM
Sequence of Histamine H2 receptor (Cavia porcellus) (P47747 whole entry): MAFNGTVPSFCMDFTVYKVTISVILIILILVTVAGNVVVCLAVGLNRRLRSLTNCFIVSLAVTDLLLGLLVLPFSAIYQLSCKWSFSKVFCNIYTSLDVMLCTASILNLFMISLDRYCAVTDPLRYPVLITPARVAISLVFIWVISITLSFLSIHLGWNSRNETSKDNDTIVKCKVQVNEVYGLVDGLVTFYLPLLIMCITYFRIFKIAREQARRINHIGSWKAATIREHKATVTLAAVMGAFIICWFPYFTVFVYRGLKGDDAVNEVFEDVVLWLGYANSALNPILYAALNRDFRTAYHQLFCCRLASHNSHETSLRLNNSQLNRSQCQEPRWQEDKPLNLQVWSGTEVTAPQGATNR

[27] = target: Progesterone receptor (Homo sapiens) (UniProt P06401); test: Inhibition of human PR at 10 uM
[28] = target: Muscarinic acetylcholine receptor (Rattus norvegicus) (UniProt P08482+P08483+P08485+P08911+P10980); test: Inhibition of rat muscarinic receptor at 10 uM
[29] = target: Sodium-dependent dopamine transporter (Rattus norvegicus) (UniProt P23977); test: Inhibition of rat DA transporter at 10 uM
Sequence of Sodium-dependent dopamine transporter (Rattus norvegicus) (P23977 whole entry): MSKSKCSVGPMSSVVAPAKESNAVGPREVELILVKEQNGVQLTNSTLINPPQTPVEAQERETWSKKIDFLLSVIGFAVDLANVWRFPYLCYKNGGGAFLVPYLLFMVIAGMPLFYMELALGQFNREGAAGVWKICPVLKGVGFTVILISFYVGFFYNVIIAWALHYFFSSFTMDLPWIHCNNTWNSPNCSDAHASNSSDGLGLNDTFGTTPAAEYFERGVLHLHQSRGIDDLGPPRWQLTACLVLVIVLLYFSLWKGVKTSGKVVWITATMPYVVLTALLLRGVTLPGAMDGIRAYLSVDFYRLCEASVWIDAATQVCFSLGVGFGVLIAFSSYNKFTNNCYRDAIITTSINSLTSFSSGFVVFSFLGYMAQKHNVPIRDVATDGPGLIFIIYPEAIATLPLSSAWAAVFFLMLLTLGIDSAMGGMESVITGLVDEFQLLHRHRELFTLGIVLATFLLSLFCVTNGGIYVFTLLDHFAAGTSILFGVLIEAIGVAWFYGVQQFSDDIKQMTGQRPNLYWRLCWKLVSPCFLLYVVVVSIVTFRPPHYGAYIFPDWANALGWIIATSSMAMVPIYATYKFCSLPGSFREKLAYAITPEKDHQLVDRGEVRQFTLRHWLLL

Trypsin = Trypsin (Homo sapiens, UniProt P07477+P07478+P35030); test: Inhibition of human trypsin; type: protein assay
Rattus norvegicus [30] = organism: Rattus norvegicus; test: Inhibition of rat choline transporter at 10 uM
[31] = target: Glutamate NMDA receptor (Rattus norvegicus) (UniProt P35439+Q00959+Q00960+Q00961+Q62645+Q8VHN2+Q9R1M7); test: Inhibition of rat NMDA receptor at 10 uM; type: protein-complex assay
Rattus norvegicus [32] = organism: Rattus norvegicus; test: Inhibition of rat sodium channel site2 at 10 uM
[33] = target: 5-hydroxytryptamine receptor 2B (Homo sapiens) (UniProt P41595); test: Inhibition of human 5-HT2B receptor at 10 uM
[34] = target: Sodium-dependent noradrenaline transporter (Homo sapiens) (UniProt P23975); test: Inhibition of human NE transporter at 10 uM
Sequence of Sodium-dependent noradrenaline transporter (Homo sapiens) (P23975 whole entry): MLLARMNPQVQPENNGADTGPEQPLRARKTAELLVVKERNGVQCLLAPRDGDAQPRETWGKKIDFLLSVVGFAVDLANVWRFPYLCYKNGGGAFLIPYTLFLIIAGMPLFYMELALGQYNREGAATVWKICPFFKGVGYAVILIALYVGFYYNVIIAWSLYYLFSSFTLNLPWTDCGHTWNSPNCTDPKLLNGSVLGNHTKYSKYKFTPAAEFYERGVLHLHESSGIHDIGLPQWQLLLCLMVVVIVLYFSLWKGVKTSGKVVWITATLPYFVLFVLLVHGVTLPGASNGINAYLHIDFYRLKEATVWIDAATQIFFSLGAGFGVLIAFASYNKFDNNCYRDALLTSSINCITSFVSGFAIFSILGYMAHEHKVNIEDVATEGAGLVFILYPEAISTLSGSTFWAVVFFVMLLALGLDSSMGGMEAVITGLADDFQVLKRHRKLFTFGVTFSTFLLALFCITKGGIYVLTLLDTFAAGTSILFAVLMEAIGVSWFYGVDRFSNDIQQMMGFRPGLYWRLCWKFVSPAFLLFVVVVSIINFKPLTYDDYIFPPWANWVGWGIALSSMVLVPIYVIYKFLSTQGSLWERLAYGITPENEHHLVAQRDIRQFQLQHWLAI

[35] = target: Adrenergic receptor alpha-2 (Rattus norvegicus) (UniProt P22086+P19328+P22909); test: Inhibition of rat alpha-2 adrenergic receptor at 10 uM
Plasma [36] = test: Anticoagulant activity in Sprague-Dawley rat plasma assessed as concentration required to double the prothrombin based clotting at 30 mg/kg, id; type: functional; settings: route intraduodenal
[37] = target: D(2) dopamine receptor (Homo sapiens) (UniProt P14416); test: Inhibition of human dopamine D2S receptor at 10 uM

Cc1cc2cc(N/C(=N\C(=O)c3ccc(C(=O)N(C)C)nc3)N[C@H]3CCCCN(CC(=O)N4CCCC4)C3=O)ccc2o1
Activity [1]: inactive | Activity [2]: inactive | Activity [3]: inactive | Activity (Plasma [4]): 2.5 µM | ED50 (Rattus norvegicus [5]): 2 mg/kg | Activity (Rattus norvegicus [6]): 36% | Activity [7]: inactive | Activity (Rattus norvegicus [8]): 54% | Activity (Rattus norvegicus [9]): inactive | Activity (Rattus norvegicus [10]): inactive | Activity [11]: inactive | Ki [12]: > 30 µM | Activity [13]: inactive | Activity [14]: inactive | Activity [15]: inactive | Activity (Homo sapiens): inactive | Activity (Rattus norvegicus [16]): inactive | Activity (Rattus norvegicus [17]): inactive | inhibition in vivo at 15 mg/kg (Rattus norvegicus [18]): 90% | Activity [19]: inactive | Activity [20]: inactive | Activity (Rattus norvegicus [21]): inactive | Activity [22]: inactive | Activity (Rattus norvegicus [23]): inactive | ED50 (Rattus norvegicus [24]): 10 mg/kg | Activity (Rattus norvegicus [25]): 31% | Activity [26]: inactive | Activity [27]: inactive | Activity [28]: inactive | Activity [29]: inactive | Ki (Trypsin): > 10 µM | Activity (Rattus norvegicus [30]): inactive | Activity [31]: inactive | Activity (Rattus norvegicus [32]): inactive | Activity [33]: inactive | Activity [34]: inactive | Activity [35]: inactive | Activity (Plasma [36]): 3.6 µM | Activity [37]: inactive
